# Active and inactive are the calls of the source. The rule behind the calls is not given here.
# Assays:
# HeLa [1] = assay: Induction of apoptosis in human HeLa cells assessed as accumulation at subG1 phase at 1 uM after 24 hrs using propidium iodide staining by flow cytometry; type: functional
# In short: (§1)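 HeLa cells exposed 24 h to test agent; controls were 0.5% DMSO and untreated cells. Optional additions were CuCl₂ 10 μM, tempol 1 mM or z-VAD. Cells were fixed in 80% ethanol and held at −20 °C. They were then stained 30 min at room temperature in the dark with PI 0.08 mg/mL, 0.1% Triton X-100 and RNase A 0.2 mg/mL in PBS. Subdiploid (sub-G1) fraction was quantified by flow cytometry as % of all events.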
# [2] = Activation of JNK phosphorylation in human HeLa cells at 1 uM in presence of 10 uM CuCl2 after 24 hrs by Western blot
# HeLa [3] = assay: Activation of ERK phosphorylation in human HeLa cells at 1 uM in presence of 10 uM CuCl2 after 24 hrs by Western blot
# HeLa [4] = assay: Stimulation of reactive oxygen species in human HeLa cells at 1 uM in presence of 5 uM CuCl2 after 1 hr by dihydroethidium dye based fluorescence assay; type: functional, cell-based
# In short: (§2)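 HeLa cells grown in DMEM with 10% FBS, 2 mM glutamine, penicillin/streptomycin at 37 °C, 5% CO2. Compound given with CuCl2, with or without tempol 1 mM; 0.5% DMSO control, untreated blank. Dihydroethidium 5 µmol/L loaded 30 min, PBS wash, epifluorescence microscopy; four separate cultures, two to six coverslips each.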
# HeLa [5] = assay: Activation of ERK phosphorylation in human HeLa cells at 1 uM in presence of 10 uM CuCl2 after 48 hrs by Western blot; type: cell-based
# In short: (§3)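 HeLa cells grown in DMEM with 10% FBS, 2 mM glutamine and penicillin/streptomycin at 37 °C, 5% CO₂. Treated cells were lysed and the extracts run on Western blot. Membranes were blocked overnight at 4 °C in TBST/5% non-fat milk. Probed with phospho- and total ERK1/2, p38 and JNK antibodies, then anti-mouse or anti-rabbit IgG (1:10,000, 1 h, RT), with ECL detection.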
# HeLa [6] = assay: Growth inhibition of human HeLa cells after 48 hrs by MTT assay in presence of 100 uM ZnCl2; type: functional
# In short: (§4)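 Cells seeded at 5 × 10³/well and allowed 24 h to attach, then exposed to compound (DMSO stock) or vehicle for 48 h in 10% FBS DMEM at 37 °C, 5% CO₂. MTT (2 mg/mL in PBS) added for a further 2 h; formazan dissolved in DMSO and read at 570 nm. Inhibition = (1 − At/Ac) × 100. GI₅₀ interpolated from dose-response curves; mean ± SEM of 4–6 experiments; top concentration 40 μM.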
# [7] = biological target: T1, MAP kinase p38 (Homo sapiens) (UniProt O15264+Q15759+Q16539+P53778); assay: Activation of p38 phosphorylation in human HeLa cells at 1 uM in presence of 10 uM CuCl2 after 48 hrs by Western blot
# HeLa [8] = assay: Induction of apoptosis in human HeLa cells assessed as accumulation at subG1 phase at 1 uM in presence of 10 uM CuCl2 and 10 uM caspase inhibitor z-VAD after 24 hrs using propidium iodide staining by flow cytometry; type: functional; in short: as §1
# [9] = Activation of JNK phosphorylation in human HeLa cells at 1 uM in presence of 10 uM CuCl2 after 48 hrs by Western blot
# HeLa [10] = assay: Growth inhibition of human HeLa cells after 48 hrs by MTT assay in presence of 10% FBS supplemented DMEM medium; type: functional; in short: as §4
# HeLa [11] = assay: Induction of apoptosis in human HeLa cells assessed as accumulation at subG1 phase at 1 uM in presence of 10 uM CuCl2 and 1 mM tempol after 24 hrs using propidium iodide staining by flow cytometry; type: functional; in short: as §1
# HeLa [12] = assay: Activation of ERK phosphorylation in human HeLa cells at 1 uM in presence of 10 uM CuCl2 after 24 hrs by Western blot; type: cell-based; in short: as §3
# HeLa [13] = assay: Induction of apoptosis in human HeLa cells assessed as accumulation at subG1 phase at 1 uM in presence of 10 uM CuCl2 after 24 hrs using propidium iodide staining by flow cytometry; type: functional; in short: as §1
# [14] = Activation of JNK phosphorylation in human HeLa cells at 1 uM in presence of 10 uM CuCl2 after 24 hrs by Western blot; type: cell-based; in short: as §3
# HeLa [15] = assay: Growth inhibition of human HeLa cells after 48 hrs by MTT assay in presence of 50 uM ZnCl2; type: functional; in short: as §4
# [16] = biological target: T1, MAP kinase p38 (Homo sapiens); assay: Activation of p38 phosphorylation in human HeLa cells at 1 uM in presence of 10 uM CuCl2 after 24 hrs by Western blot; type: cell-based; in short: as §3
# HeLa [17] = assay: Growth inhibition of human HeLa cells after 48 hrs by MTT assay in presence of 10 uM CuCl2; type: functional; in short: as §4
# HeLa [18] = assay: Induction of apoptosis in human HeLa cells assessed as accumulation at subG1 phase at 2 uM after 24 hrs using propidium iodide staining by flow cytometry; type: functional; in short: as §1
# HeLa [19] = assay: Growth inhibition of human HeLa cells after 48 hrs by MTT assay in presence of 1 uM CuCl2; type: functional; in short: as §4
# [20] = biological target: T1, MAP kinase p38 (Homo sapiens); assay: Activation of p38 phosphorylation in human HeLa cells at 1 uM in presence of 10 uM CuCl2 after 24 hrs by Western blot
# [21] = biological target: T1, MAP kinase p38 (Homo sapiens); assay: Activation of p38 phosphorylation in human HeLa cells at 1 uM in presence of 10 uM CuCl2 after 48 hrs by Western blot; type: cell-based; in short: as §3
# HeLa [22] = assay: Activation of ERK phosphorylation in human HeLa cells at 1 uM in presence of 10 uM CuCl2 after 48 hrs by Western blot
# [23] = Growth inhibition of human BT-483 cells after 48 hrs by MTT assay in presence of 10% FBS supplemented DMEM medium; type: functional; settings: BT-483, 48 h; in short: as §4
# [24] = Activation of JNK phosphorylation in human HeLa cells at 1 uM in presence of 10 uM CuCl2 after 48 hrs by Western blot; type: cell-based; in short: as §3
# [25] = Growth inhibition of human CE81T cells after 48 hrs by MTT assay in presence of 10% FBS supplemented DMEM medium; type: functional; in short: as §4
# HeLa [26] = assay: Growth inhibition of human HeLa cells after 48 hrs by MTT assay in presence of 50 uM CuCl2; type: functional; in short: as §4
# [27] = Growth inhibition of human SKHep cells after 48 hrs by MTT assay in presence of 10% FBS supplemented DMEM medium; type: functional; in short: as §4
# HeLa [28] = assay: Stimulation of reactive oxygen species in human HeLa cells at 10 uM in presence of 10 uM CuCl2 after 1 hr by dihydroethidium dye based fluorescence assay; type: functional, cell-based; in short: as §2
# SKHep = assay: Growth inhibition of human SKHep cells at 40 uM after 48 hrs by MTT assay in presence of 10% FBS supplemented DMEM medium; type: functional, cell-based; in short: as §4
# CE81T = assay: Growth inhibition of human CE81T cells at 40 uM after 48 hrs by MTT assay in presence of 10% FBS supplemented DMEM medium; type: functional, cell-based; in short: as §4
# BT-483 = assay: Growth inhibition of human BT-483 cells at 40 uM after 48 hrs by MTT assay in presence of 10% FBS supplemented DMEM medium; type: functional, cell-based; in short: as §4
SMILES,GI50 (HeLa [6]),GI50 (HeLa [10]),GI50 (HeLa [15]),GI50 (HeLa [17]),GI50 (HeLa [19]),GI50 [23],GI50 [25],GI50 (HeLa [26]),GI50 [27],also measured
Cc1ccc(S(=O)(=O)N2CCN(Cc3cc([N+](=O)[O-])c4cccnc4c3O)CC2)cc1,0.26 µM,0.71 µM,0.48 µM,0.25 µM,0.65 µM,1.9 µM,5.9 µM,0.06 µM,14.6 µM,Activity (HeLa [1]): 6.77%; Activity [2]: Active; Activity (HeLa [3]): Active; Activity (HeLa [4]): Active; Activity (HeLa [5]): Active; Activity [7]: Active; Activity (HeLa [8]): 1.58%; Activity [9]: Active; Activity (HeLa [11]): 1.34%; Activity (HeLa [12]): Active; Activity (HeLa [13]): 17.5%; Activity [14]: Active; Activity [16]: Active; Activity (HeLa [18]): 18.57%; Activity [20]: Active; Activity [21]: Active; Activity (HeLa [22]): Active; Activity [24]: Active
CCN(CC)CCCC(C)Nc1ccnc2cc(Cl)ccc12 (stereo unspecified) [CHLOROQUINE],2.1 µM,18.6 µM,5.6 µM,5.3 µM,6.1 µM,10.2 µM,23.4 µM,4.4 µM,9.5 µM,Activity (HeLa [28]): Active
O=S(=O)(c1ccccc1)N1CCN(Cc2ccc3ccccc3c2O)CC1,20.1 µM,38.6 µM,29.7 µM,28.4 µM,40.1 µM,–,–,22.6 µM,–,GI50 (SKHep): inactive; GI50 (CE81T): inactive; GI50 (BT-483): inactive
